Runt-CBFb FRET = blocks binding of human RUNX1 Runt domain to CBFb. Q01196+Q13951. Cerulean-Runt/Venus-CBFb FRET ratio 530/480, 1 h. inhibition, % at 20 µM. hit rate 0.46% among 220,000. AID 1496;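 active = inhibition over about 50% at 20 µM in the single-dose screen, limit read from the data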
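Assay system: Cerulean-Runt domain / Medium: Tris 50 mM pH 7.5, KCl, K2SO4, 0.01% BSA / Timing: protein complex preformed 1 h, compound exposure 1 h, room temperature, dark / Measured by: FRET, excitation 422 nm, emission at 530 and 480 nm / Evaluation: loss of energy transfer signal / Control set: 5 µM unlabeled CBFb as full-inhibition high control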
Rce1 inhib = blocks yeast Ras-converting enzyme | Q03530 | yeast membranes, quenched prenylated peptide cleavage fluorescence | calls only | hit rate 0.27% among 290,000;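 active = fall in fluorescence gain of 50% or more versus controls, with final raw signal at or below 3038400; inconclusive = same 50% fall but final raw signal above 3038400; inactive = fall in fluorescence gain under 50%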
Target sequence (Q03530 whole entry, looked up): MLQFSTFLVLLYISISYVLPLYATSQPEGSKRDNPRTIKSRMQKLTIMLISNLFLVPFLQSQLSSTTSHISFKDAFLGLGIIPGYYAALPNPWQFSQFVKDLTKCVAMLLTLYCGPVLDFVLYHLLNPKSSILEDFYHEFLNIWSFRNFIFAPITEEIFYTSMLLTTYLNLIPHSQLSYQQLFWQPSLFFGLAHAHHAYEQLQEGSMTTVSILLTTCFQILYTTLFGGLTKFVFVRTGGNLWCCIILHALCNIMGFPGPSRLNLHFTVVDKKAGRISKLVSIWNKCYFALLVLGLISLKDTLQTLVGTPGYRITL
Platelet DG rel = platelet dense granule release activity; human platelet-rich plasma, SFLLRN dense granule ATP release, luminescence; inhibition, %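 (compounds screened at 7.5 µM in platelet-rich plasma)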; hit rate 0.22% among 300,000; AID 1663;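 active = mean replicate score, as percent of positive control, at or above 50; inconclusive = mean below 50 but at least one replicate at or above 50; inactive = mean and every replicate below 50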
Runt-SMMHC FRET = Runt domain-CBFb-SMMHC interaction inhibition; AID 1434; Cerulean-Runt/Venus-CBFb-SMMHC FRET ratio 530/480, 1 h; inhibition, % at 20 µM; hit rate 0.74% among 220,000; Q01196+Q13951;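 active = mean inhibition across duplicate retests at 20 µM reaching about 50%, limit read from the data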;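 note: inhibitors lower the FRET ratio by blocking Runt binding to CBFb-SMMHC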
RanGTP-Impb inh = inhibitors of RanGTP-importin-beta interaction, primary screen, biochemical, FRET, CFP-Ran, YFP-importin-beta, homogeneous; cell-free CFP-Ran/YFP-importin-beta FRET ratio; inhibition, % (test concentration not listed); hit rate 1.1% among 300,000; AID 2216;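 active = more than half of the replicate wells show a fall in the fluorescence ratio signal beyond about 16%, limit read from the data, passing the limit was not always enough; inconclusive = exactly half of the replicate wells pass the set limit; inactive = fewer than half of replicates pass the limit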
Each line names hits and unclear results; the compound was inactive in the other large screens. Rows were chosen to be rich in hits. Some 1.8% of all compounds tested hit in one or more screens of this group.

CCCn1c(=N)c(C(=O)NC2CCCC2)cc2c(=O)n3cccc(C)c3nc21	Runt-SMMHC FRET 83, RanGTP-Impb inh 198
COCCn1nnnc1C(c1ccccc1)N1CCN(C(=O)c2ccco2)CC1 (stereo not given)	none (no result: Runt-CBFb FRET, Runt-SMMHC FRET)
COc1cc(NC(=S)Nc2ccccn2)c(OC)cc1Cl	none
O=C1C2CC=C(Cl)CC2C(=O)N1c1ncn[nH]1 (stereo not given)	none
Cn1c2ccccc2c(=O)c2ccc(C#CC3(N)CCCCC3)cc21	RanGTP-Impb inh 163.4 (no result: Runt-CBFb FRET, Runt-SMMHC FRET)
CCCCCn1c(NC(=O)c2ccco2)c(S(=O)(=O)c2ccc(C)cc2)c2nc3ccccc3nc21	Runt-SMMHC FRET 147, RanGTP-Impb inh 80
N#C/C(=C/c1ccccc1[N+](=O)[O-])C(=O)NCc1ccco1	none
COC1CCCN(Cc2c(C(=O)N3CCN(C4CCCCC4)CC3)nc3ccccn23)C1 (stereo not given)	RanGTP-Impb inh 104 (no result: Runt-CBFb FRET, Runt-SMMHC FRET)
Cc1cc(/C=N/NC(N)=S)c(O)c(/C=N/NC(N)=S)c1	RanGTP-Impb inh 60
Cc1cc(C(=O)NNC(=O)CN2C(=O)NC(C)(c3ccccc3)C2=O)c(C)o1 (stereo not given)	none (no result: Runt-CBFb FRET, Runt-SMMHC FRET, RanGTP-Impb inh)
Cc1ccc(N2C=Nc3ccc(C)c4nc(C)cc2c34)cc1	Runt-CBFb FRET 52, Runt-SMMHC FRET 60, RanGTP-Impb inh 99
O=C(O)c1cc(S(=O)(=O)NC(Cc2c[nH]c3ccccc23)C(=O)O)ccc1Cl (stereo not given)	none (no result: Runt-CBFb FRET, Runt-SMMHC FRET)
CCCN(C(=O)COC(=O)C12CCC(=O)N1c1ccccc1S2)c1c(N)n(Cc2ccccc2)c(=O)[nH]c1=O (stereo not given)	none (no result: Runt-CBFb FRET, Runt-SMMHC FRET)
O=C(Nc1ccccc1C(=O)N/N=C/c1ccc(O)cc1)c1ccccc1	Platelet DG rel 124
CC(C)c1ccc(NC(=O)COc2nncc3ccccc23)cc1	Rce1 inhib active
COc1cccc(CNc2nc3nc(C)cc(C)n3n2)c1	Rce1 inhib active
CC(=O)c1ccc2noc(-c3ccccc3)c2c1	none (no result: Runt-CBFb FRET, Runt-SMMHC FRET)
COc1nc(NC(C)(C)C)nc(Oc2ccc(=O)n(-c3ccccc3)n2)n1	none
CC(=O)N1CC=C2C(C#N)=C(N)C(C#N)(C#N)[C@H](c3ccoc3)[C@H]2C1	none
Cc1nonc1C(=O)N/N=C/c1cccc(O)c1	Platelet DG rel 57.4
Cc1ccc(O)c(Nc2c3ccccc3nc3ccccc23)c1	RanGTP-Impb inh 24 (no result: Runt-CBFb FRET, Runt-SMMHC FRET)
Cc1cccc(C)c1NC(=O)CNC(=O)C(Cc1ccccc1)NC(=O)c1ccccc1 (stereo not given)	none (no result: Runt-CBFb FRET, Runt-SMMHC FRET)
Cn1c(N)c(S(=O)(=O)N2CCN(c3ccccc3Cl)CC2)c(=O)n(C)c1=O	RanGTP-Impb inh 26.2 (no result: Runt-CBFb FRET, Runt-SMMHC FRET)
NS(=O)(=O)c1ccc(N2N=C(c3ccccc3)CC2c2cccc(F)c2)cc1 (stereo not given)	none
Cc1cccc(N2C(=O)c3cccc4c(N5CCCCC5)c([N+](=O)[O-])cc(c34)C2=O)c1C	Rce1 inhib active
CCn1nc(NC(=O)C(C)C)c2cc3ccc(C)cc3nc21	none (no result: Runt-CBFb FRET, Runt-SMMHC FRET)
COCc1cc(C)nc(SCC[N+](C)(C)CC(=O)c2ccc(Br)cc2)c1C#N	Platelet DG rel 51
N#CC1=C(N)Oc2cc(O)ccc2C1c1ccncc1 (stereo not given)	none (no result: Platelet DG rel)
COc1c(C(=O)Nc2nnc(C3CC3)s2)csc1Cl	none (no result: Runt-CBFb FRET, Runt-SMMHC FRET)
CCC(C)NC(=O)CSC1=Nc2ccccc2C2=NC(CC(=O)NCc3ccc(F)cc3)C(=O)N12 (stereo not given)	Rce1 inhib active
N#C/C(=C\c1c(N(Cc2ccccc2)Cc2ccccc2)nc2ccccn2c1=O)C(N)=O	none
CCOC(=O)c1ccc[n+](CC(=O)c2ccc(OC)cc2)c1	none
Cc1[nH]c(=S)c(C#N)c(C)c1CC(=O)c1ccc(Br)cc1	none (no result: Runt-CBFb FRET, Runt-SMMHC FRET)
COc1cc([N+](=O)[O-])ccc1NC(=O)C[n+]1cccc(C)c1	none
COc1ccc(Cn2c(O)c(C=Nc3ccc(O)cc3)c3ccccc3c2=O)cc1	RanGTP-Impb inh 30.4
COc1ccc(C2=NN(C(=O)CSC3=NN4CCCC(=O)N=C4S3)C(c3cccc(OC)c3OC)C2)cc1 (stereo not given)	Platelet DG rel 74
CC(C)C(=O)Nc1sc2c(c1C(N)=O)CCN(Cc1ccccc1)C2	RanGTP-Impb inh 134 (no result: Runt-CBFb FRET, Runt-SMMHC FRET)
O=c1[nH]nc(-c2ccc(F)cc2)cc1Cc1ccc(F)cc1	none
COc1cc(/C=C(/C#N)c2nc3ccccc3[nH]2)ccc1OC(=O)c1ccco1	RanGTP-Impb inh 28.3
O=c1cc(N2CCN(Cc3ccccc3)CC2)[nH]c(=O)n1-c1cccc(C(F)(F)F)c1	RanGTP-Impb inh 41
Cc1ccc(NC2=CC(=O)CC(c3ccc(Cl)cc3)C2)cc1 (stereo not given)	RanGTP-Impb inh 35
CCCOc1ccc(NC(=O)CC2C(=O)N(Cc3ccccc3)C(=S)N2Cc2cccs2)cc1 (stereo not given)	none
Cc1cccc2sc(NC(=O)c3cc(S(=O)(=O)N(C)C)ccc3N3CCCC3)nc12	none
CC(=O)N=c1c(C#N)cc2c(=O)n3cccc(C)c3nc2n1CCCOC(C)C	Runt-CBFb FRET 115, Runt-SMMHC FRET 82, RanGTP-Impb inh 111
NC(=O)c1c(NC(=O)c2c(F)cccc2F)sc2c1CCN(Cc1ccccc1)C2	RanGTP-Impb inh 163 (no result: Runt-CBFb FRET, Runt-SMMHC FRET)
COc1ccc(C(O)c2nccc3cc(OC)c(OC)cc23)cc1OC (stereo not given)	none
CCCN(CCC)CCNC(=O)c1cc2c(-c3ccccc3F)nn(C)c2s1	Rce1 inhib active (no result: Runt-CBFb FRET, Runt-SMMHC FRET)
CCOC(=O)C1CCCN(Cc2c(C(=O)N3CCOCC3)nc3ccccn23)C1 (stereo not given)	none
COc1ccc(NC(=O)c2ccc(OC(F)F)cc2)cc1Cl	Platelet DG rel 64
Cn1nc(-c2ccc(Cl)cc2)c2cc(C(=O)NCCN3CCOCC3)sc21	RanGTP-Impb inh 136.4
Cc1ccccc1OCCn1cc(/C=C(\C#N)C(=O)NCc2ccco2)c2ccccc21	Runt-SMMHC FRET 63.2
CCN(CC)Cc1c(O)ccc2cc(-c3nc4ccccc4n3C)c(=O)oc12	RanGTP-Impb inh 131.6 (no result: Runt-CBFb FRET, Runt-SMMHC FRET)
Cc1cccn2c(=O)c(/C=C(\C#N)C(=O)NC3CCS(=O)(=O)C3)c(Oc3ccccc3Cl)nc12 (stereo not given)	RanGTP-Impb inh 160.1 (no result: Runt-CBFb FRET, Rce1 inhib, Runt-SMMHC FRET)
CCOC(=O)c1cc2c(=O)n3ccccc3nc2n(CC2CCCO2)c1=NC(C)=O (stereo not given)	Runt-SMMHC FRET 59, RanGTP-Impb inh 71 (no result: Rce1 inhib)
Cc1ccc(CSc2nnc3ccc(-c4ccncc4)nn23)cc1	none
CCN(CC)CCNC(=O)c1cc2c(-c3ccc(Cl)cc3)nn(C)c2s1	none
COc1ccc(CC(=O)n2[nH]c(=O)cc(C)c2=O)cc1OC	none
Cc1ccc(S(=O)(=O)C(C#N)c2nc3ccccc3nc2N2CCC(C)CC2)cc1 (stereo not given)	none
O=C1C2CC=CCC2C(=O)N1c1ncn[nH]1 (stereo not given)	RanGTP-Impb inh 39
Cn1cccc1C1C=C(c2ccc(C(C)(C)C)cc2)Nc2ncnn21 (stereo not given)	RanGTP-Impb inh inconclusive (no result: Runt-CBFb FRET, Runt-SMMHC FRET)
COc1ccccc1NC(=O)NC1(C(=O)N2CCCCCC2)CCCCC1	Platelet DG rel 53
